Experimental data pooled from the literature.
Lines come from different studies, so protocols differ.
murD: UDP-N-acetylmuramoylalanine--D-glutamate ligase (murD, Escherichia coli K-12, UniProt P14900)
BRD4 BD1: Bromodomain-containing protein 4, BD1 (BRD4, Homo sapiens, UniProt O60885)
KAT2B: Histone acetyltransferase KAT2B (KAT2B, Homo sapiens, UniProt Q92831)
HDAC8: Histone deacetylase 8 (HDAC8, Homo sapiens, UniProt Q9BY41)

N#Cc1ccc(COc2ccccc2C=NNS(=O)(=O)Cc2ccccc2F)cc1
remaining activity (murD; enzyme activity, inhibitor, absorbance; 100 µM): 39%

Cc1cnc(Nc2ccc(OCCN3CCCC3)cc2)nc1Nc1cccc(S(=O)(=O)NC(C)(C)C)c1
ΔTm (Tyrosine-protein kinase BAZ1B (BAZ1B, Homo sapiens, UniProt Q9UIG0); thermal stability, DSF; 10 µM): -0.02 °C

NS(=O)(=O)c1ccc(Nc2nc(-c3ccc(F)cc3)c3ccccc3n2)cc1
remaining binding (BRD4 BD1; binding, competition with immobilised ligand; 1 µM): 5%

CCCOc1ccc(OC)c(F)c1C(=O)c1ccc(C(=O)N[C@@H]2CNC[C@H]2NC(=O)c2ccc3[nH]ncc3c2)cc1
remaining activity (cGMP-dependent protein kinase 1 (PRKG1, Homo sapiens, UniProt Q13976); enzyme activity, inhibitor; 10 µM): -6%

Oc1ccc(-c2nc(-c3ccncc3)c(-c3ccc(F)cc3)[nH]2)cc1
ΔTm (KAT2B; thermal stability, DSF; 10 µM): -0.19 °C

CN(C)CCN1CCN(c2nc(NCc3cccc(Cl)c3)c3cc(-c4ccc(=O)n(C)c4)ccc3n2)CC1
ΔTm (BRD4 BD1; thermal stability, DSF; 250 µM): 15 °C

CC[C@H](CC[C@@H](C)[C@H]1CC[C@H]2[C@@H]3CC=C4C[C@@H](O[C@@H]5O[C@H](CO)[C@@H](O)[C@H](O)[C@H]5O)CC[C@]4(C)[C@H]3CC[C@]12C)C(C)C
inhibition (HDAC8; enzyme activity, inhibitor; 10 µM): -8.57%

CC(C)[C@@H]1NC(=O)[C@@H]2CCCN2C(=O)[C@H](Cc2ccccc2)NC(=O)CSC[C@@H](C(=O)N[C@@H](Cc2ccc(O)cc2)C(N)=O)NC(=O)[C@H](Cc2c[nH]c3ccccc23)NC(=O)[C@H](CCCCN)NC(=O)[C@H](Cc2ccccc2)N(C)C(=O)[C@H](Cc2ccccc2)NC1=O
ΔTm (BRD4 BD1; thermal stability, DSF; 50 µM): -0.52 °C

O=C(Nc1ccc(C=NNS(=O)(=O)c2ccc3ccccc3c2)cc1)c1ccc([N+](=O)[O-])cc1
remaining activity (murD; enzyme activity, inhibitor, absorbance; 50 µM): 81%

Cc1ccc(C(=O)Nc2ccc(CN3CCN(C)CC3)c(C(F)(F)F)c2)cc1C#Cc1cnc2cccnn12
remaining activity (Mitogen-activated protein kinase kinase kinase 4 (MAP3K4, Homo sapiens, UniProt Q9Y6R4); enzyme activity, inhibitor; 23.5 nM): 95%

O=C(Nc1ccc(C=NNS(=O)(=O)c2ccc3ccccc3c2)cc1)c1cc([N+](=O)[O-])cc([N+](=O)[O-])c1
remaining activity (murD; enzyme activity, inhibitor, absorbance; 100 µM): 78%

Nc1ncnc2c1ncn2[C@@H]1O[C@H](CO)[C@@H](O)[C@H]1O
inhibition (HDAC8; enzyme activity, inhibitor; 10 µM): -15.9%

O=C(Nc1ccc(C=NNS(=O)(=O)c2ccc3ccccc3c2)cc1)c1ccccc1
remaining activity (murD; enzyme activity, inhibitor, absorbance; 100 µM): 56%

C[S+]([O-])c1ccc(-c2nc(-c3ccncc3)c(-c3ccc(F)cc3)[nH]2)cc1 (centres unmarked)
ΔTm (Bromodomain-containing protein 4, BD2 (BRD4, Homo sapiens, UniProt O60885); thermal stability, DSF; 10 µM): 1.67 °C

N#Cc1ccc(COc2ccccc2C=NNS(=O)(=O)c2cccc([N+](=O)[O-])c2)cc1
remaining activity (murD; enzyme activity, inhibitor, absorbance; 100 µM): 74%

Nc1ncnc2occ(-c3ccc(NC(=O)Nc4cc(C(F)(F)F)ccc4F)cc3)c12
remaining signal (Cyclin-dependent kinase 11B (CDK11B, Homo sapiens, UniProt P21127); cell-free assay; 20 µM): 0.4%

Cc1cc2c(cc1N1C(=O)c3cccc4c(Cl)ccc(c34)C1=O)n(C)c(=O)n2C
ΔTm (KAT2B; thermal stability, DSF; 10 µM): 0.5 °C
